{"source": "paper PMC6071920", "about": "(MedChemComm, 2016)", "key": {"[1]": {"tested_on": "TSPO WT over-expressing 293T cells", "test": "Proliferation", "type": "cell-based, human", "conditions": "48 h, BrdU ELISA", "outline": "(§1)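 Clonally selected 293T cells, lentivirally transduced with human TSPO WT or A147T, puromycin-selected, grown in DMEM with 10% FBS, 100 U ml−1 penicillin/streptomycin and 2 mM glutamine. BrdU labelled at 37 °C for 4 h, then detected by BrdU ELISA. Stopped with 1 M sulfuric acid and read at 450 nm. Normalised to vehicle controls; one-way ANOVA with Dunnett's test.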"}, "[2]": {"tested_on": "TSPO A147T over-expressing 293T cells", "test": "Proliferation", "type": "cell-based, human", "conditions": "48 h, BrdU ELISA", "outline": "as §1"}, "TSPO [3]": {"tested_on": "TSPO", "conditions": "cited from earlier work; for Fold reduction of affinity in LABs compared to HABs: brain tissue or lymphocytes"}, "TSPO A147T [4]": {"tested_on": "TSPO A147T", "type": "binding, human", "conditions": "fold discrimination (loss of affinity at TSPO A147T versus TSPO WT)"}, "TSPO A147T [5]": {"target": "TSPO A147T (Homo sapiens, UniProt P30536)", "sequence (P30536 whole entry, stated change not applied)": "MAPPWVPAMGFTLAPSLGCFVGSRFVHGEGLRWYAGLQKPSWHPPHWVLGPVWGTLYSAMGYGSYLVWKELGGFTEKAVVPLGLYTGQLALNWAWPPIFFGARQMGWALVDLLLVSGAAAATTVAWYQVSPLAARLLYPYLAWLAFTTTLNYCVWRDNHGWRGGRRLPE", "type": "binding"}, "TSPO WT": {"target": "TSPO WT (Homo sapiens, UniProt P30536, T147A)", "sequence (P30536 whole entry T147A)": "as the sequence (P30536 whole entry, stated change not applied) above, with T147A counted along it", "type": "binding", "conditions": "3b versus 3a; 4b versus 4a"}, "TSPO [6]": {"target": "TSPO", "conditions": "read-out: Ki for the TSPO; cited from earlier work"}, "[7]": {"conditions": "cited from earlier work"}, "rat TSPO": {"target": "rat TSPO", "conditions": "read-out: Affinity commonly reported at the rat TSPO; cited from earlier work"}}, "note": "“And” between values parts separate entries of the source, which are not always exact repeats. Equal values may be shown once. Read-outs that look alike come from different tables or passages of the source."}
{"smiles": "CCN(CC)C(=O)Cc1c(-c2ccc(OC)cc2)nn2c(C)cc(C)nc12", "note": "[DPA-713]", "values": [{"measurement": "Effect on proliferation at 100 μM, TSPO WT cells", "setting": "[1]", "result": "did not significantly affect proliferation"}, {"measurement": "Effect on proliferation at 100 μM, TSPO A147T cells", "setting": "[2]", "result": "did not significantly affect proliferation"}]}
{"smiles": "CCN(Cc1ccccc1)C(=O)Cn1c(=O)n(C)c2cnc(-c3ccccc3)nc21", "note": "[XBD-173]", "values": [{"measurement": "Fold reduction of affinity in LABs compared to HABs", "setting": "TSPO [3]", "result": 13, "unit": "fold"}, {"measurement": "Ki", "setting": "TSPO [3]; read-out: Affinity at LABs, LAB brain tissue", "result": 30.3, "unit": "nM"}, {"measurement": "TSPO A147T Ki/TSPO WT Ki", "setting": "TSPO A147T [4]", "result": "5 and 5- to 6"}]}
{"smiles": "COc1ccccc1CN(C(C)=O)c1cnccc1Oc1ccccc1", "note": "[PBR-28]", "values": [{"measurement": "Fold reduction of affinity in LABs compared to HABs", "setting": "TSPO [3]", "result": 55, "unit": "fold"}]}
{"smiles": "CCN(CC)C(=O)Cn1c2ccccc2c2cc(Br)ccc21", "note": "[Compound 4a, 2-(3-Bromo-9H-carbazole-9-yl)-N,N-diethylacetamide]", "values": [{"measurement": "TSPO A147T Ki/TSPO WT Ki", "setting": "TSPO A147T [4]", "result": 5}]}
{"smiles": "CCN(CC)C(=O)Cn1c2ccccc2c2cc(-c3ccc(OC)cc3)ccc21", "note": "[Compound 5c, N,N-Diethyl-2-(3-(4-methoxyphenyl)-9H-carbazole-9-yl)acetamide]", "values": [{"measurement": "Fold improved (higher) affinity at TSPO A147T than the comparator analogue", "setting": "TSPO A147T [5]; 4b versus 4a, 5c versus 3a", "result": 2, "unit": "×"}]}
{"smiles": "CCN(CC)C(=O)Cn1c2ccccc2c2ccccc21", "note": "[Compound 3a, 2-(9H-Carbazol-9-yl)-N,N-diethylacetamide]", "values": [{"measurement": "TSPO A147T Ki/TSPO WT Ki", "setting": "TSPO A147T [4]", "result": 6}]}
{"smiles": "CCN(Cc1ccccc1)C(=O)Cn1c2ccccc2c2ccccc21", "note": "[Compound 3b, N-Benzyl-2-(9H-carbazol-9-yl)-N-ethylacetamide]", "values": [{"measurement": "Fold reduction in TSPO A147T affinity compared to 3a", "setting": "TSPO A147T [5]; 3b versus 3a", "result": 2.6, "unit": "×"}, {"measurement": "Fold lower affinity at TSPO WT than the N,N-diethylamide analogue", "setting": "TSPO WT", "result": 3, "unit": "×"}, {"measurement": "Effect on proliferation at 100 μM, TSPO WT cells", "setting": "[1]", "result": "did not significantly affect proliferation"}, {"measurement": "Effect on proliferation at 100 μM, TSPO A147T cells", "setting": "[2]", "result": "did not significantly affect proliferation"}]}
{"smiles": "NC(=O)c1nc(-c2ccccc2)c2ccccc2n1", "note": "[4-phenyl quinazoline-2-carboxamide]", "values": [{"measurement": "Ki", "setting": "TSPO [6]", "result": 0.5, "unit": "nM"}]}
{"smiles": "CCC(C)N(C)C(=O)c1cc2ccccc2c(-c2ccccc2Cl)n1", "note": "(centres unmarked) [PK 11195]", "values": [{"measurement": "In vivo bioavailability", "setting": "[7]", "result": "poor in vivo bioavailability"}, {"measurement": "Ki", "setting": "rat TSPO", "result": "0.7 to 18", "unit": "nM"}]}
{"smiles": "CCN(CC)C(=O)Cn1c2ccccc2c2cc(-c3ccccc3)ccc21", "note": "[Compound 5a, N,N-Diethyl-2-(3-phenyl-9H-carbazole-9-yl)acetamide]", "values": [{"measurement": "TSPO A147T Ki/TSPO WT Ki", "setting": "TSPO A147T [4]", "result": "5- to 6"}]}
